Measured values as given in ChEMBL document CHEMBL3739379, “Anti-Candida activity and cytotoxicity of a large library of new N-substituted-1,3-thiazolidin-4-one derivatives” (Eur J Med Chem, 2016).
Converted amounts (≈) assume the structure as drawn.

What follows are compounds tested on Staphylococcus aureus (assay: Antibacterial activity against Staphylococcus aureus after 18 to 22 hrs by broth microdilution method). Conditions: not given.
Type: functional
Procedure, shortened: (§1)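 Broth microdilution per NCCLS in Mueller-Hinton II broth; isolates subcultured for purity. Compounds dissolved in DMSO, serial dilutions 256 to 0.5 µg/mL; inoculum 10^5/mL. Controls: organism without compound, medium only. Incubation 18 to 22 h at 35 °C. MIC is the lowest concentration giving complete growth inhibition, read by unaided eye.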
`O=C1c2ccccc2C(=O)N1CN1C(=O)CS/C1=N\N=C\c1cccc2ccccc12` showed an MIC of over 256 mg/L.
Work on `C/C(=N\N=C1/SCC(=O)N1Cc1cccc2ccccc12)c1ccccc1` yielded an MIC of over 256 mg/L.
`O=C1CS/C(=N\N=C2CCCCCCC2)N1Cc1cccc2ccccc12` was tested, and the MIC was over 256 mg/L.
`C/C(=N\N=C1/SCC(=O)N1CN1C(=O)c2ccccc2C1=O)c1ccccn1` showed an MIC of over 256 mg/L.
`C/C(=N\N=C1/SCC(=O)N1CN1C(=O)c2ccccc2C1=O)C1CCCCC1` showed an MIC of over 256 mg/L.

The compounds below were run on Candida tropicalis (assay: Antifungal activity against Candida tropicalis clinical isolate after 24 hrs by sabouraud dextrose broth based microdilution method). Conditions: not given.
Type: functional
Procedure, shortened: (§2)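 Clinical isolates identified by conventional methods and subcultured for purity. Broth microdilution per NCCLS in Sabouraud dextrose broth; compounds dissolved in DMSO and serially diluted; inoculum 10^3/mL. Controls: fungi without compound, medium only. Incubated 24 h at 37 °C. MIC is the lowest concentration with complete growth inhibition by unaided eye. Values are geometric means over isolates per species.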
For `O=C1c2ccccc2C(=O)N1CN1C(=O)CS/C1=N\N=C\c1cccc2ccccc12`, the MIC was 128 mg/L (≈ 299 µM).
Compound `C/C(=N\N=C1/SCC(=O)N1Cc1cccc2ccccc12)c1ccccc1` has an MIC of 2 mg/L (≈ 5.36 µM).
`O=C1CS/C(=N\N=C2CCCCCCC2)N1Cc1cccc2ccccc12` was tested, and the MIC was 8 mg/L (≈ 21.1 µM).
For `C/C(=N\N=C1/SCC(=O)N1CN1C(=O)c2ccccc2C1=O)c1ccccn1`, the MIC was 2 mg/L (≈ 5.08 µM).
In the case of `C/C(=N\N=C1/SCC(=O)N1CN1C(=O)c2ccccc2C1=O)C1CCCCC1`, the MIC is reported as 256 mg/L (≈ 642 µM).

These compounds were tested on Nakaseomyces glabratus (assay: Antifungal activity against Candida glabrata clinical isolate after 24 hrs by sabouraud dextrose broth based microdilution method). Conditions: not given.
Type: functional
Procedure, shortened: as §2
In the case of `O=C1c2ccccc2C(=O)N1CN1C(=O)CS/C1=N\N=C\c1cccc2ccccc12`, the MIC is reported as 16 mg/L (≈ 37.3 µM).
`C/C(=N\N=C1/SCC(=O)N1Cc1cccc2ccccc12)c1ccccc1` showed an MIC of 8 mg/L (≈ 21.4 µM).
`O=C1CS/C(=N\N=C2CCCCCCC2)N1Cc1cccc2ccccc12` showed an MIC of 32 mg/L (≈ 84.3 µM).
In the case of `C/C(=N\N=C1/SCC(=O)N1CN1C(=O)c2ccccc2C1=O)c1ccccn1`, the MIC is reported as 32 mg/L (≈ 81.3 µM).
With `C/C(=N\N=C1/SCC(=O)N1CN1C(=O)c2ccccc2C1=O)C1CCCCC1` the MIC was 16 mg/L (≈ 40.2 µM).

The compounds below were run on Enterobacter sp. (assay: Antibacterial activity against Enterobacter sp. after 18 to 22 hrs by broth microdilution method). Conditions: not given.
Type: functional
Procedure, shortened: as §1
With `O=C1c2ccccc2C(=O)N1CN1C(=O)CS/C1=N\N=C\c1cccc2ccccc12` the MIC was over 256 mg/L.
For `C/C(=N\N=C1/SCC(=O)N1Cc1cccc2ccccc12)c1ccccc1`, the MIC was over 256 mg/L.
With `O=C1CS/C(=N\N=C2CCCCCCC2)N1Cc1cccc2ccccc12` the MIC was over 256 mg/L.
`C/C(=N\N=C1/SCC(=O)N1CN1C(=O)c2ccccc2C1=O)c1ccccn1` was tested, and the MIC was over 256 mg/L.
`C/C(=N\N=C1/SCC(=O)N1CN1C(=O)c2ccccc2C1=O)C1CCCCC1` was tested, and the MIC was over 256 mg/L.

The compounds below were run on [Candida] sake (assay: Antifungal activity against Candida sake clinical isolate after 24 hrs by sabouraud dextrose broth based microdilution method). Conditions: Fermentozyma sake.
Type: functional
Procedure, shortened: as §2
With `O=C1c2ccccc2C(=O)N1CN1C(=O)CS/C1=N\N=C\c1cccc2ccccc12` the MIC was 128 mg/L (≈ 299 µM).
Work on `C/C(=N\N=C1/SCC(=O)N1Cc1cccc2ccccc12)c1ccccc1` yielded an MIC of 8 mg/L (≈ 21.4 µM).
For `O=C1CS/C(=N\N=C2CCCCCCC2)N1Cc1cccc2ccccc12`, the MIC was 4 mg/L (≈ 10.5 µM).
With `C/C(=N\N=C1/SCC(=O)N1CN1C(=O)c2ccccc2C1=O)c1ccccn1` the MIC was 4 mg/L (≈ 10.2 µM).
`C/C(=N\N=C1/SCC(=O)N1CN1C(=O)c2ccccc2C1=O)C1CCCCC1` was tested, and the MIC was 16 mg/L (≈ 40.2 µM).

The compounds below were run on Candida albicans (assay: Antifungal activity against Candida albicans clinical isolate after 24 hrs by sabouraud dextrose broth based microdilution method). Conditions: not given.
Type: functional
Procedure, shortened: as §2
Work on `O=C1c2ccccc2C(=O)N1CN1C(=O)CS/C1=N\N=C\c1cccc2ccccc12` yielded an MIC of 256 mg/L (≈ 597 µM).
Compound `C/C(=N\N=C1/SCC(=O)N1Cc1cccc2ccccc12)c1ccccc1` has an MIC of 2 mg/L (≈ 5.36 µM).
Work on `O=C1CS/C(=N\N=C2CCCCCCC2)N1Cc1cccc2ccccc12` yielded an MIC of 4 mg/L (≈ 10.5 µM).
`C/C(=N\N=C1/SCC(=O)N1CN1C(=O)c2ccccc2C1=O)c1ccccn1` showed an MIC of 2 mg/L (≈ 5.08 µM).
`C/C(=N\N=C1/SCC(=O)N1CN1C(=O)c2ccccc2C1=O)C1CCCCC1` was tested, and the MIC was 256 mg/L (≈ 642 µM).

What follows are compounds tested on Staphylococcus warneri (assay: Antibacterial activity against Staphylococcus warneri after 18 to 22 hrs by broth microdilution method). Conditions: not given.
Type: functional
Procedure, shortened: as §1
For `O=C1c2ccccc2C(=O)N1CN1C(=O)CS/C1=N\N=C\c1cccc2ccccc12`, the MIC was over 256 mg/L.
In the case of `C/C(=N\N=C1/SCC(=O)N1Cc1cccc2ccccc12)c1ccccc1`, the MIC is reported as over 256 mg/L.
In the case of `O=C1CS/C(=N\N=C2CCCCCCC2)N1Cc1cccc2ccccc12`, the MIC is reported as over 256 mg/L.
With `C/C(=N\N=C1/SCC(=O)N1CN1C(=O)c2ccccc2C1=O)c1ccccn1` the MIC was over 256 mg/L.
Compound `C/C(=N\N=C1/SCC(=O)N1CN1C(=O)c2ccccc2C1=O)C1CCCCC1` has an MIC of over 256 mg/L.

The compounds below were run on Pichia kudriavzevii (assay: Antifungal activity against Candida krusei clinical isolate after 24 hrs by sabouraud dextrose broth based microdilution method). Conditions: not given.
Type: functional
Procedure, shortened: as §2
For `O=C1c2ccccc2C(=O)N1CN1C(=O)CS/C1=N\N=C\c1cccc2ccccc12`, the MIC was 128 mg/L (≈ 299 µM).
`C/C(=N\N=C1/SCC(=O)N1Cc1cccc2ccccc12)c1ccccc1` gave an MIC of 32 mg/L (≈ 85.7 µM).
For `O=C1CS/C(=N\N=C2CCCCCCC2)N1Cc1cccc2ccccc12`, the MIC was 4 mg/L (≈ 10.5 µM).
Compound `C/C(=N\N=C1/SCC(=O)N1CN1C(=O)c2ccccc2C1=O)c1ccccn1` has an MIC of 32 mg/L (≈ 81.3 µM).
With `C/C(=N\N=C1/SCC(=O)N1CN1C(=O)c2ccccc2C1=O)C1CCCCC1` the MIC was 16 mg/L (≈ 40.2 µM).

What follows are compounds tested on Enterococcus faecalis (assay: Antibacterial activity against […] faecalis after 18 to 22 hrs by broth microdilution method). Conditions: not given.
Type: functional
Procedure, shortened: as §1
For `O=C1c2ccccc2C(=O)N1CN1C(=O)CS/C1=N\N=C\c1cccc2ccccc12`, the MIC was over 256 mg/L.
With `C/C(=N\N=C1/SCC(=O)N1Cc1cccc2ccccc12)c1ccccc1` the MIC was over 256 mg/L.
`O=C1CS/C(=N\N=C2CCCCCCC2)N1Cc1cccc2ccccc12` was tested, and the MIC was over 256 mg/L.
`C/C(=N\N=C1/SCC(=O)N1CN1C(=O)c2ccccc2C1=O)c1ccccn1` was tested, and the MIC was over 256 mg/L.
`C/C(=N\N=C1/SCC(=O)N1CN1C(=O)c2ccccc2C1=O)C1CCCCC1` showed an MIC of over 256 mg/L.

What follows are compounds tested on Klebsiella oxytoca (assay: Antibacterial activity against Klebsiella oxytoca after 18 to 22 hrs by broth microdilution method). Conditions: not given.
Type: functional
Procedure, shortened: as §1
Work on `O=C1c2ccccc2C(=O)N1CN1C(=O)CS/C1=N\N=C\c1cccc2ccccc12` yielded an MIC of over 256 mg/L.
For `C/C(=N\N=C1/SCC(=O)N1Cc1cccc2ccccc12)c1ccccc1`, the MIC was over 256 mg/L.
Compound `O=C1CS/C(=N\N=C2CCCCCCC2)N1Cc1cccc2ccccc12` has an MIC of over 256 mg/L.
Compound `C/C(=N\N=C1/SCC(=O)N1CN1C(=O)c2ccccc2C1=O)c1ccccn1` has an MIC of over 256 mg/L.
`C/C(=N\N=C1/SCC(=O)N1CN1C(=O)c2ccccc2C1=O)C1CCCCC1` was tested, and the MIC was over 256 mg/L.

What follows are compounds tested on Staphylococcus haemolyticus (assay: Antibacterial activity against Staphylococcus haemolyticus after 18 to 22 hrs by broth microdilution method). Conditions: not given.
Type: functional
Procedure, shortened: as §1
Compound `O=C1c2ccccc2C(=O)N1CN1C(=O)CS/C1=N\N=C\c1cccc2ccccc12` has an MIC of over 256 mg/L.
`C/C(=N\N=C1/SCC(=O)N1Cc1cccc2ccccc12)c1ccccc1` showed an MIC of over 256 mg/L.
For `O=C1CS/C(=N\N=C2CCCCCCC2)N1Cc1cccc2ccccc12`, the MIC was over 256 mg/L.
`C/C(=N\N=C1/SCC(=O)N1CN1C(=O)c2ccccc2C1=O)c1ccccn1` gave an MIC of over 256 mg/L.
With `C/C(=N\N=C1/SCC(=O)N1CN1C(=O)c2ccccc2C1=O)C1CCCCC1` the MIC was over 256 mg/L.

Each compound was assayed on Candida parapsilosis (assay: Antifungal activity against Candida parapsilosis clinical isolate after 24 hrs by sabouraud dextrose broth based microdilution method). Conditions: Lodderomyces parapsilosis.
Type: functional
Procedure, shortened: as §2
In the case of `O=C1c2ccccc2C(=O)N1CN1C(=O)CS/C1=N\N=C\c1cccc2ccccc12`, the MIC is reported as 128 mg/L (≈ 299 µM).
With `C/C(=N\N=C1/SCC(=O)N1Cc1cccc2ccccc12)c1ccccc1` the MIC was 32 mg/L (≈ 85.7 µM).
`O=C1CS/C(=N\N=C2CCCCCCC2)N1Cc1cccc2ccccc12` showed an MIC of 4 mg/L (≈ 10.5 µM).
`C/C(=N\N=C1/SCC(=O)N1CN1C(=O)c2ccccc2C1=O)c1ccccn1` gave an MIC of 4 mg/L (≈ 10.2 µM).
`C/C(=N\N=C1/SCC(=O)N1CN1C(=O)c2ccccc2C1=O)C1CCCCC1` gave an MIC of 16 mg/L (≈ 40.2 µM).

What follows are compounds tested on Escherichia coli (assay: Antibacterial activity against Escherichia coli at after 18 to 22 hrs by broth microdilution method). Conditions: not given.
Type: functional
Procedure, shortened: as §1
`O=C1c2ccccc2C(=O)N1CN1C(=O)CS/C1=N\N=C\c1cccc2ccccc12` gave an MIC of over 256 mg/L.
Work on `C/C(=N\N=C1/SCC(=O)N1Cc1cccc2ccccc12)c1ccccc1` yielded an MIC of over 256 mg/L.
`O=C1CS/C(=N\N=C2CCCCCCC2)N1Cc1cccc2ccccc12` was tested, and the MIC was over 256 mg/L.
Work on `C/C(=N\N=C1/SCC(=O)N1CN1C(=O)c2ccccc2C1=O)c1ccccn1` yielded an MIC of over 256 mg/L.
Compound `C/C(=N\N=C1/SCC(=O)N1CN1C(=O)c2ccccc2C1=O)C1CCCCC1` has an MIC of over 256 mg/L.

Each compound was assayed on Proteus mirabilis (assay: Antibacterial activity against Proteus mirabilis after 18 to 22 hrs by broth microdilution method). Conditions: not given.
Type: functional
Procedure, shortened: as §1
In the case of `O=C1c2ccccc2C(=O)N1CN1C(=O)CS/C1=N\N=C\c1cccc2ccccc12`, the MIC is reported as over 256 mg/L.
In the case of `C/C(=N\N=C1/SCC(=O)N1Cc1cccc2ccccc12)c1ccccc1`, the MIC is reported as over 256 mg/L.
Compound `O=C1CS/C(=N\N=C2CCCCCCC2)N1Cc1cccc2ccccc12` has an MIC of over 256 mg/L.
`C/C(=N\N=C1/SCC(=O)N1CN1C(=O)c2ccccc2C1=O)c1ccccn1` showed an MIC of over 256 mg/L.
For `C/C(=N\N=C1/SCC(=O)N1CN1C(=O)c2ccccc2C1=O)C1CCCCC1`, the MIC was over 256 mg/L.
